Source: ChEMBL document CHEMBL2417386, “Novel conjugated quinoline-indoles compromise Plasmodium falciparum mitochondrial function and show promising antimalarial activity” (J Med Chem, 2013)

How the values were obtained:
Plasmodium falciparum [1] = assay: Antimalarial activity against trophozoite stage of Plasmodium falciparum 3D7 infected in RBC assessed as growth inhibition after 5 hrs by SYBR Green-I fluorescence assay; format: functional, organism-based; details: 3D7, 5 h
Outline: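 Trophozoite-stage parasites pulsed with compound for 5 h. Drug then washed out and parasites cultured a further 43 h before survival was assessed.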

Plasmodium falciparum [2] = assay: Antimalarial activity against mid to late trophozoite stage of Plasmodium falciparum 3D7 infected in RBC assessed as nonviable parasite at 0.001 uM after 0.5 hrs by SYTO 61 staining-based flow cytometric analysis relative to untreated control; format: functional
Plasmodium falciparum [3] = assay: Antimalarial activity against mid to late trophozoite stage of Plasmodium falciparum 3D7 infected in RBC assessed as nonviable parasite at 0.0002 uM after 0.5 hrs by SYTO 61 staining-based flow cytometric analysis relative to untreated control; format: functional
Plasmodium falciparum [4] = assay: Antimalarial activity against mid to late trophozoite stage of Plasmodium falciparum 3D7 infected in RBC assessed as abnormal mitochondria at 0.001 uM after 0.5 hrs by MitoTracker Red CMXRos-based fluorescence microscopic analysis relative to untreated control; format: functional
Plasmodium falciparum [5] = assay: Ratio of IC50 for trophozoite stage of Plasmodium falciparum 3D7 infected in RBC after 5 hrs in presence of 0.2 uM ALLN to IC50 for trophozoite stage of Plasmodium falciparum 3D7 infected in RBC after 5 hrs in absence of ALLN; format: functional
Outline: (§1)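 Trophozoite-stage parasites pulsed 5 h with compound, with or without ALLN (0.2 or 5 μM). Drug and ALLN then removed; culture continued a further 43 h before survival was assessed. Antagonism expressed as the ratio of IC50 with ALLN to IC50 without ALLN.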

Plasmodium falciparum [6] = assay: Antimalarial activity against Plasmodium falciparum 3D7 infected in RBC assessed as growth inhibition after 48 hrs by SYBR Green-I fluorescence assay; format: functional, organism-based; details: 3D7, 48 h
Outline: (§2)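 Parasite-infected red cells exposed to compound for 48 h; growth read by SYBR Green-I fluorescence; IC50 derived. Where a ± is given, it is the standard deviation of three individual experiments.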

Plasmodium falciparum [7] = assay: Ratio of IC50 for trophozoite stage of Plasmodium falciparum 3D7 infected in RBC after 5 hrs in presence of 5 uM ALLN to IC50 for trophozoite stage of Plasmodium falciparum 3D7 infected in RBC after 5 hrs in absence of ALLN; format: functional; outline: as §1
Plasmodium falciparum [8] = assay: Ratio of IC50 for trophozoite stage of Plasmodium falciparum 3D7 infected in RBC after 5 hrs to IC50 for Plasmodium falciparum 3D7 infected in RBC after 48 hrs; format: functional
Plasmodium falciparum [9] = assay: Antimalarial activity against mid to late trophozoite stage of Plasmodium falciparum 3D7 infected in RBC assessed as abnormal mitochondria at 0.0002 uM after 0.5 hrs by MitoTracker Red CMXRos-based fluorescence microscopic analysis relative to untreated control; format: functional
Plasmodium falciparum [10] = assay: Antimalarial activity against Plasmodium falciparum K1 infected in RBC assessed as growth inhibition after 48 hrs by SYBR Green-I fluorescence assay; format: functional, organism-based; details: K1, 48 h; outline: as §2
Plasmodium falciparum [11] = assay: Resistant index, ratio of IC50 for Plasmodium falciparum K1 to IC50 for Plasmodium falciparum 3D7; format: functional
Outline: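 Ratio of K1 to 3D7 IC50 values. Each IC50 comes from a 48 h drug exposure of the P. falciparum strain, with growth read by SYBR Green-I fluorescence. Where spread is given, it is the standard deviation of three individual experiments.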

[12] = Selectivity index, ratio of IC50 for HEK293 cells to IC50 for Plasmodium falciparum 3D7 after 72 hrs; format: toxicity, cell-based; details: human, read-out: Ratio IC50
Outline: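 Parasite (3D7) viability assay and HEK293 viability assay, each with a 72 h exposure. Index taken as the ratio of the IC50 values, HEK293 over 3D7.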

[13] = Inhibition of beta-hematin formation after 24 hrs by spectrophotometric analysis in presence of nonidet P40; format: functional

Row | Structure (SMILES) | IC50 (Plasmodium falciparum [6]) [µM] | IC50 (Plasmodium falciparum [10]) [µM] | Ratio IC50 (Plasmodium falciparum [11]) | selectivity ratio at 72 h [12] | also measured
1 | CC1(C)N=C(N)N=C(N)N1OCCCOc1cc(Cl)c(Cl)cc1Cl | 0.00046 |  |  |  | IC50 (Plasmodium falciparum [1]): 0.0004 µM; Activity (Plasmodium falciparum [2]): 73%; Activity (Plasmodium falciparum [3]): 40%; Activity (Plasmodium falciparum [4]): 3%; Ratio IC50 (Plasmodium falciparum [5]): 0.7; Ratio IC50 (Plasmodium falciparum [7]): 0.7; Ratio IC50 (Plasmodium falciparum [8]): 0.9; Activity (Plasmodium falciparum [9]): 3%
2 | Cc1cc(N)c2ccccc2[n+]1C | > 4 | > 5 |  |  | 
3 | C[n+]1c(/C=C/c2c[nH]c3cc(F)ccc23)cc(N)c2ccccc21.[I-] | 0.29 | 0.14 | 0.3 | 4 | 
4 | C[n+]1c(/C=C/c2c[nH]c3ncccc23)cc(N)c2ccccc21.[I-] | 0.4 | 0.25 | 0.3 | 4 | 
5 | C[n+]1c(/C=C/c2n[nH]c3ccccc23)cc(N)c2ccccc21.[I-] | 0.7 | 0.23 | 0.3 | 107 | IC50 [13]: 1500 µM
6 | C[n+]1c(/C=C/c2c[nH]c3ccccc23)cc(N)c2ccc(Cl)cc21 | 0.4 | 0.19 |  | 2 | IC50 [13]: 300 µM
7 | CCCC[n+]1c(/C=C/c2c[nH]c3ccccc23)cc(N)c2ccccc21 | 0.45 | 0.44 |  | 4 | 
8 | Nc1cc(/C=C/c2n[nH]c3ccccc23)nc2ccccc12 | 0.14 | 0.4 | 2 | 164 | 
